The values that follow come from ChEMBL document CHEMBL3797154, “Design and Synthesis of 1-((1,5-Bis(4-chlorophenyl)-2-methyl-1H-pyrrol-3-yl)methyl)-4-methylpiperazine (BM212) and N-Adamantan-2-yl-N'-((E)-3,7-dimethylocta-2,6-dienyl)ethane-1,2-diamine (SQ109) Pyrrole Hybrid Derivatives: Discovery of Potent Antitubercular Agents Effective against …” (J Med Chem, 2016).

The test system of assay [1] is Mycobacterium tuberculosis. Nature of the assay: Antimycobacterial activity against drug-resistant Mycobacterium tuberculosis isolate MDR1 assessed as inhibition of mycobacterial growth incubated for 9 days. The format is functional. The method, boiled down: (§1)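 MIC by HT-SPOTi on Middlebrook 7H10 agar with 0.05% (v/v) glycerol and 10% (v/v) OADC in 96-well format. Compounds dissolved at 50 mg/mL (stock), two-fold serial dilutions, final 500-0.5 µg/mL. Each well spotted with 2 µL early-to-midlog culture (2x10^3 CFU), incubated at 37 °C until distinct spots in control wells. DMSO-only and isoniazid controls; triplicate.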

The test system of assay [2] is Mycobacterium tuberculosis. Nature of the assay: Antimycobacterial activity against drug-resistant Mycobacterium tuberculosis isolate MDR2 assessed as inhibition of mycobacterial growth incubated for 9 days. The assay is classed as functional. The method, boiled down: as §1
Assay [3] relates to Mycobacterium tuberculosis variant bovis BCG. Nature of the assay: Antimycobacterial activity against Mycobacterium bovis BCG Pasteur ATCC 35734 assessed as inhibition of mycobacterial growth incubated for 24 hrs by MABA method. The format is functional. To be noted: Pasteur ATCC 35734, 24 h. (The colour change of resazurin is a common sign of viable cells or microbes.)
For assay [4], the system named is Mycobacterium tuberculosis. The assay can be described thus: Antimycobacterial activity against drug-resistant Mycobacterium tuberculosis isolate MDR1 assessed as inhibition of mycobacterial growth at 500 ug/ml incubated for 9 days. The format is functional, organism-based. The method, boiled down: as §1
Assay [5] relates to Mycobacterium tuberculosis. Nature of the assay: Antimycobacterial activity against drug-resistant Mycobacterium tuberculosis isolate MDR2 assessed as inhibition of mycobacterial growth at 500 ug/ml incubated for 9 days. The format is functional, organism-based. In short, it runs like this:
as §1

As usually defined, the MIC is the smallest concentration in the dilution series that meets the test's criterion for growth inhibition.

Converted amounts (≈) assume the structure as drawn. The source made the active and inactive calls. Some results are limits rather than exact numbers.

In the case of `Cc1cc(CNOCc2ccccc2)c(C)n1-c1ccc(F)cc1`, the MIC in assay [1] (isolate MDR1, 216 h) is 62 µg/mL (≈ 191 µM); in assay [2] (isolate MDR2, 216 h), above 125 µg/mL; in assay [3], above 64 µg/mL.
In the same order, the values of `Cc1cc(CNCCc2ccccc2)c(C)n1-c1ccc(Cl)cc1` are 1.9 µg/mL (≈ 5.61 µM), 7.8 µg/mL (≈ 23 µM) and 16 µg/mL (≈ 47.2 µM).
Consider `NNC(=O)c1ccncc1` [ISONIAZID], for which the MIC in assay [1] (isolate MDR1, 216 h) is 10 µg/mL (≈ 72.9 µM); in assay [2] (isolate MDR2, 216 h), 25 µg/mL (≈ 182 µM).
Regarding `CC(C)=CCC/C(C)=C/CNCCNC1C2CC3CC(C2)CC1C3` (stereo not given) [SQ109], the minimal inhibitory concentration (MIC) in assay [3] was determined as 2 µg/mL (≈ 6.05 µM).
Take `Cc1ccc(CNCc2cc(C)n(-c3ccc(Cl)cc3)c2C)cc1`: the minimal inhibitory concentration (MIC) in assay [1] (isolate MDR1, 216 h) came to 3.9 µg/mL (≈ 11.5 µM); in assay [2] (isolate MDR2, 216 h), 7.8 µg/mL (≈ 23 µM); in assay [3] it was 4 µg/mL (≈ 11.8 µM).
As to `Cc1c(CNC2CCCCC2)cc(-c2ccc(Cl)cc2)n1-c1ccc(Cl)cc1`, the MIC in assay [3] was 4 µg/mL (≈ 9.68 µM).
On to `Cc1cc(CNC2C3CC4CC(C3)CC2C4)c(C)n1-c1ccc(Cl)cc1` (stereo not given), for which the minimum inhibitory concentration (MIC) was 3.9 µg/mL (≈ 10.6 µM) in assay [1] (isolate MDR1, 216 h); 125 µg/mL (≈ 339 µM) in assay [2] (isolate MDR2, 216 h); 2 µg/mL (≈ 5.42 µM) in assay [3].
As for `Cc1cc(CN2CCN(C3C4CC5CC(C4)CC3C5)CC2)c(C)n1-c1ccc(Cl)cc1` (stereo not given), the minimum inhibitory concentration (MIC) in assay [1] (isolate MDR1, 216 h) stood at 7.8 µg/mL (≈ 17.8 µM); in assay [2] (isolate MDR2, 216 h), 16 µg/mL (≈ 36.5 µM); in assay [3], 3.3 µg/mL (≈ 7.53 µM).
For the molecule `Cc1cc(/C=N\OCc2ccccc2)c(C)n1-c1ccc(Cl)cc1`, the MIC in assay [1] (isolate MDR1, 216 h) is above 125 µg/mL; in assay [2] (isolate MDR2, 216 h) it was above 125 µg/mL; in assay [3] it was above 64 µg/mL.
Regarding `Cc1c(CN2CCN(C34CC5CC(CC(C5)C3)C4)CC2)cc(-c2ccc(Cl)cc2)n1-c1ccc(Cl)cc1`, the MIC in assay [1] (isolate MDR1, 216 h) amounted to 16 µg/mL (≈ 29.9 µM); in assay [2] (isolate MDR2, 216 h) it was 62 µg/mL (≈ 116 µM); in assay [3] it was 2 µg/mL (≈ 3.74 µM).
The matching figures for `Cc1cc(CNC2CCCCC2)c(C)n1-c1ccc(Cl)cc1`: 0.5 µg/mL (≈ 1.58 µM), 16 µg/mL (≈ 50.5 µM) and 0.4 µg/mL (≈ 1.26 µM).
For the molecule `Cc1cc(CN2CCN(C34CC5CC(CC(C5)C3)C4)CC2)c(C)n1-c1ccc(Cl)cc1`, the minimum inhibitory concentration (MIC) in assay [1] (isolate MDR1, 216 h) came out at 125 µg/mL (≈ 285 µM); in assay [2] (isolate MDR2, 216 h) it was 125 µg/mL (≈ 285 µM); in assay [3] it was 16 µg/mL (≈ 36.5 µM).
Take `Cc1cc(CNCc2ccccc2)c(C)n1-c1ccc(F)cc1`: the MIC was found to be 7.8 µg/mL (≈ 25.3 µM) in assay [1] (isolate MDR1, 216 h); 62 µg/mL (≈ 201 µM) in assay [2] (isolate MDR2, 216 h); 13 µg/mL (≈ 42.2 µM) in assay [3].
With `Cc1cc(CNCc2ccc(F)cc2)c(C)n1-c1ccc(Cl)cc1`, the MIC result in assay [1] is “inactive”. The MIC is 16 µg/mL (≈ 46.7 µM) in assay [2] (isolate MDR2, 216 h) and 0.5 µg/mL (≈ 1.46 µM) in assay [3]. Besides, in assay [4], the “growth inhibition (GI)” value was “inactive”.
As for `Cc1cc(CN2CCN(C3C[C@@H]4CC[C@H]3C4)CC2)c(C)n1-c1ccc(Cl)cc1` (mixture of isomers), the minimal inhibitory concentration (MIC) in assay [1] (isolate MDR1, 216 h) turned out to be 3.9 µg/mL; in assay [2] (isolate MDR2, 216 h), 31 µg/mL; in assay [3] it was 32 µg/mL.
As for `Cc1c(CN2CCN(C3C4CC5CC(C4)CC3C5)CC2)cc(-c2ccc(Cl)cc2)n1-c1ccc(Cl)cc1` (stereo not given), the MIC in assay [1] (isolate MDR1, 216 h) was 125 µg/mL (≈ 234 µM); in assay [2] (isolate MDR2, 216 h) it was 125 µg/mL (≈ 234 µM); in assay [3], 64 µg/mL (≈ 120 µM).
For `Cc1cc(CN2CCN(C3CCCCC3)CC2)c(C)n1-c1ccc(Cl)cc1`, the minimum inhibitory concentration (MIC) in assay [1] (isolate MDR1, 216 h) amounted to 7.8 µg/mL (≈ 20.2 µM); in assay [2] (isolate MDR2, 216 h), 62 µg/mL (≈ 161 µM); in assay [3], 21 µg/mL (≈ 54.4 µM).
On to `Cc1cccc(-n2c(C)cc(CN3CCN(C4C5CC6CC(C5)CC4C6)CC3)c2C)c1` (stereo not given), for which the MIC in assay [1] (isolate MDR1, 216 h) was 31 µg/mL (≈ 74.2 µM); in assay [2] (isolate MDR2, 216 h) it was 125 µg/mL (≈ 299 µM); in assay [3] it was 62 µg/mL (≈ 148 µM).
As to `Cc1c(CN2CCN(C3CC4CCC3C4)CC2)cc(-c2ccc(Cl)cc2)n1-c1ccc(Cl)cc1` (mixture of isomers), the MIC in assay [3] is 64 µg/mL.
Regarding `Cc1c(CN2CCN(c3ccccc3)CC2)c(CN2CCN(c3ccccc3)CC2)c(C)n1-c1ccc(Cl)cc1`, the MIC in assay [1] (isolate MDR1, 216 h) is 62 µg/mL (≈ 112 µM); in assay [2] (isolate MDR2, 216 h), above 125 µg/mL; in assay [3] it was above 64 µg/mL.
In the case of `Cc1c(CN2CCN(C)CC2)cc(-c2ccc(Cl)cc2)n1-c1ccc(Cl)cc1`, the MIC was found to be 3.9 µg/mL (≈ 9.41 µM) in assay [1] (isolate MDR1, 216 h); 16 µg/mL (≈ 38.6 µM) in assay [2] (isolate MDR2, 216 h); 0.78 µg/mL (≈ 1.88 µM) in assay [3].
On to `Cc1cc(CN2CCN(C3C4CC5CC(C4)CC3C5)CC2)c(C)n1-c1ccc(C(C)C)cc1` (stereo not given), for which the minimal inhibitory concentration (MIC) is 62 µg/mL (≈ 139 µM) in assay [1] (isolate MDR1, 216 h); 125 µg/mL (≈ 280 µM) in assay [2] (isolate MDR2, 216 h); 4 µg/mL (≈ 8.97 µM) in assay [3].
As for `Cc1c(CNCc2ccccc2)cc(-c2ccc(Cl)cc2)n1-c1ccc(Cl)cc1`, the MIC in assay [3] was 8 µg/mL (≈ 19 µM).
In the case of `Cc1cc(CN2CCN(C3C4CC5CC(C4)CC3C5)CC2)c(C)n1-c1ccccc1F` (stereo not given), the minimum inhibitory concentration (MIC) in assay [1] (isolate MDR1, 216 h) is 7.8 µg/mL (≈ 18.5 µM); in assay [2] (isolate MDR2, 216 h) it was 16 µg/mL (≈ 38 µM); in assay [3], 1.3 µg/mL (≈ 3.08 µM).
On to `Cc1cc(CNOCc2ccccc2)c(C)n1-c1ccc(Cl)cc1`, for which the MIC in assay [1] (isolate MDR1, 216 h) was 125 µg/mL (≈ 367 µM); in assay [3], above 64 µg/mL. The MIC result in assay [2] was “inactive”. Moreover, in assay [5], the “growth inhibition (GI)” value is “inactive”.
Regarding `Cc1cc(CNCc2ccc(Cl)cc2)c(C)n1-c1ccc(Cl)cc1`, the minimal inhibitory concentration (MIC) is 31 µg/mL (≈ 86.3 µM) in assay [1] (isolate MDR1, 216 h); above 125 µg/mL in assay [2] (isolate MDR2, 216 h); 8 µg/mL (≈ 22.3 µM) in assay [3].
On to `Cc1cc(CN2CCN(c3ccccc3)CC2)c(C)n1-c1ccc(Cl)cc1`, for which the MIC in assay [1] (isolate MDR1, 216 h) was 31 µg/mL (≈ 81.6 µM); in assay [2] (isolate MDR2, 216 h), above 125 µg/mL; in assay [3], 32 µg/mL (≈ 84.2 µM).
For `Cc1cc(CNCc2ccccc2)c(C)n1-c1ccc(Cl)cc1`, the minimum inhibitory concentration (MIC) turned out to be 1 µg/mL (≈ 3.08 µM) in assay [1] (isolate MDR1, 216 h); 3.9 µg/mL (≈ 12 µM) in assay [2] (isolate MDR2, 216 h); 0.5 µg/mL (≈ 1.54 µM) in assay [3].
As for `Cc1c(CN2CCN(c3ccccc3)CC2)cc(-c2ccc(Cl)cc2)n1-c1ccc(Cl)cc1`, the minimal inhibitory concentration (MIC) in assay [1] (isolate MDR1, 216 h) is 3.9 µg/mL (≈ 8.19 µM); in assay [2] (isolate MDR2, 216 h) it was above 125 µg/mL; in assay [3], 2 µg/mL (≈ 4.2 µM).
